Bioassay records from PubChem.
In the library only some 2.2% were active in any assay of this set; here they are far more common.
NR2E3 ag-1: agonists of human nuclear receptor NR2E3; Q9Y5X4; GST-NR2E3/biotin-RetCOR TR-FRET, 1536-well; inhibition of corepressor binding, % at 4.78 µM; 320,000 tested, 0.12% active; AID 2300;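 active = percent inhibition above the cutoff of mean plus 3 SD of all tested compounds, set per screening campaign, cut at about 20% in these data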;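 note: 0% = DMSO wells and 100% = biotin wells as full block of FRET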
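Material: NR2E3–RetCOR corepressor complex / Incubation: Compound–protein incubation for 5 h at 4 °C / Dosing: compound at 4.8 µM, single dose / Detection: time-resolved FRET / Benchmarks: high control biotin, low control 0.6% DMSO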
V-ATPase pHluor: alters yeast V-ATPase proton transport | 350,000 tested, 0.37% active | AID 504577 | S. cerevisiae, pHLuorin cytosolic pH fluorescence | response, % at 10 µM; in the data active = response mostly above about 7.3%, no sharp cut-off; inactive = mostly below about 5.4%; note: actives read high
NR2E3 ag-2: activates human NR2E3 receptor; CHO-S Gal4-NCOR/VP16-NR2E3 two-hybrid, luciferase; 360,000 tested, 0.35% active; inhibition of corepressor binding, % at 3.98 µM; Q9Y5X4;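 active = inhibition above the mean of all tested compounds plus 3 SD, cut at about 70% in these data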;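 note: 0% = DMSO with NR2E3 transfected cells and 100% = cells lacking NR2E3 construct; higher means lower luciferase signal from less NR2E3 corepressor binding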
GAA850 FXN act: frataxin GAA850 promoter activation; AID 540364; activation, % at 6 µM; HEK293 lucGAA850 FXN promoter luciferase reporter, 24 h; percent of 10 µM SAHA response; 360,000 tested, 0.56% active;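 active = activation above the average of all compounds screened plus 3 SD, cutoff fixed separately per campaign, cut at about 7.5% in these data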;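 note: 0% = DMSO wells and 100% = 10 µM SAHA wells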
GalR3 antagonist: antagonists of human GalR3; HEK293 GalR3-CNG cAMP membrane potential fluorescence; galR3 body fused to GalR1 C-terminus; inhibition, % at 3 µM; O60755; AID 651719; 360,000 tested, 0.44% active;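 active = inhibition above the screen-wide average plus 3 SD, cut at about 13% in these data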;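 note: forskolin and galanin both at EC90 stimulate the cells; cAMP rise reported by CNG channel membrane potential dye signal; 0% = forskolin plus galanin with DMSO and 100% = forskolin alone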
Target sequence (O60755 1-299 limits assumed): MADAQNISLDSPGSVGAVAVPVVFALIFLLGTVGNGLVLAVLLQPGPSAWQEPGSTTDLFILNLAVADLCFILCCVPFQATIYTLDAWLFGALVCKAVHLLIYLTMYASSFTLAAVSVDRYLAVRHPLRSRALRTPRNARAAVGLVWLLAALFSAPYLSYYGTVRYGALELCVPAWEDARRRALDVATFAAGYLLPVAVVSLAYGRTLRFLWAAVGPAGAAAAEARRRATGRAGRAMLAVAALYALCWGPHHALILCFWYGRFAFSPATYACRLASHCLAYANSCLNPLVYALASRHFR
HIV Env fusion: HIV envelope-mediated fusion inhibition; 360,000 tested, 1.1% active; inhibition, % at 12.3 µM; HeLa-JRFL Env/CEM21 cell fusion, luciferase;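 active = mean replicate inhibition score of at least 50 and every replicate individually at or above 50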;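 note: 0% = plate neutral controls and 100% = maraviroc near 300 nM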
Numbers without * were called inactive; [ ] = dose if it differs, or a comment.

`C#CC(=O)N(c1cc(OC)ccc1OC)C(C(=O)NC1CCCC1)c1cccs1` (stereo not drawn) gave NR2E3 ag-1 2.5, V-ATPase pHluor 0.2, NR2E3 ag-2 11.9 and GAA850 FXN act -18.1.
Screening C[C@@H]1CN([C@H](C)CO)C(=O)c2cccc(NC(=O)Nc3ccc(C(F)(F)F)cc3)c2O[C@H]1CN(C)Cc1ccc(C(F)(F)F)cc1 returned HIV Env fusion 59.0*[16.7 µM].
Screening Cc1noc(C)c1S(=O)(=O)Nc1ccc2c(c1)C(=O)N([C@H](C)CO)C[C@H](C)[C@@H](CN(C)S(=O)(=O)c1cn(C)cn1)OCCCC[C@@H](C)O2 returned HIV Env fusion -5.1[16.7 µM].
For Cc1ccc(S(=O)(=O)Nc2ccc3c(c2)CC(=O)N([C@H](C)CO)C[C@H](C)[C@H](CN(C)S(=O)(=O)c2ccc(F)cc2)O3)cc1 the results were HIV Env fusion 110.3*[16.7 µM].
Screening O=c1cc(C(F)(F)F)[nH]c2c(C(F)(F)F)cccc12 returned NR2E3 ag-1 3.8, V-ATPase pHluor -1.0, NR2E3 ag-2 100.5* and GAA850 FXN act 0.9.
For O=C(C[C@H]1CC[C@@H](NC(=O)NC2CCCCC2)[C@H](CO)O1)NCc1ccc(F)cc1 the results were HIV Env fusion 2.3[16.7 µM].
`COc1ccccc1NC(=O)c1ccccc1S(=O)(=O)c1ccc([N+](=O)[O-])cc1` gave NR2E3 ag-1 0.8, V-ATPase pHluor -0.9, NR2E3 ag-2 -2.0, GAA850 FXN act 1.9, GalR3 antagonist 0.9 and HIV Env fusion -5.3.
C[C@@H]1CN([C@@H](C)CO)C(=O)c2cc(NS(=O)(=O)c3ccc(Cl)cc3)ccc2O[C@@H](C)CCCCO[C@@H]1CN(C)Cc1ccccc1 was read as HIV Env fusion -0.6[16.7 µM].
For CCN(Cc1ccc(OC)c(F)c1)C(C)C(=O)Nc1ccc(S(=O)(=O)N2CCCC2)cc1 (stereo not drawn) the results were NR2E3 ag-1 3.9, V-ATPase pHluor 2.4, NR2E3 ag-2 -6.2, GAA850 FXN act 2.5, GalR3 antagonist -5.1 and HIV Env fusion 57.1*.
`O=C(CCC(=O)N1CCN(S(=O)(=O)c2ccc3ccccc3c2)CC1)Nc1cc(Cl)cc(Cl)c1` gave NR2E3 ag-1 -1.6, V-ATPase pHluor -2.5, NR2E3 ag-2 14.3, GAA850 FXN act 4.1, GalR3 antagonist -8.8 and HIV Env fusion 85.0*.
Cc1nn(Cc2c(Cl)cccc2Cl)c(C)c1NC(=O)c1sc2ccccc2c1Cl was read as NR2E3 ag-1 0.1, V-ATPase pHluor 5.5, NR2E3 ag-2 -7.8, GAA850 FXN act -3.1 and GalR3 antagonist -2.9.
Screening Cc1ccc(S(=O)(=O)N(C)C[C@@H]2Oc3ccc(NC(=O)Nc4cccc5ccccc45)cc3CC(=O)N([C@@H](C)CO)C[C@@H]2C)cc1 returned HIV Env fusion 56.4*[16.7 µM].
For Cc1ccc(Cn2nnnc2CN2CCC(c3nc4ccc(Cl)cc4[nH]3)CC2)cc1 the results were NR2E3 ag-1 -1.6, V-ATPase pHluor 12.7, NR2E3 ag-2 18.8, GAA850 FXN act -1.4, GalR3 antagonist -9.8 and HIV Env fusion 75.2*.
For C=CCn1c(C)cc(C(=O)Cn2nc(C(=O)O)c3ccccc3c2=O)c1C the results were NR2E3 ag-1 -2.7, V-ATPase pHluor -3.4, NR2E3 ag-2 -143.2, GAA850 FXN act 4.0, GalR3 antagonist -0.4 and HIV Env fusion -60.9.
Cc1noc(C)c1NC(=O)Nc1ccc2c(c1)CC(=O)N([C@@H](C)CO)C[C@H](C)[C@H](CN(C)Cc1ccc(-c3ccccc3)cc1)O2 was read as HIV Env fusion -49.8[16.7 µM].
COCCCNC(=O)c1sc2ncnc(N3CCc4ccccc4C3)c2c1C was read as NR2E3 ag-1 6.2, V-ATPase pHluor 7.3, NR2E3 ag-2 -6.4, GAA850 FXN act -0.7, GalR3 antagonist -3.9 and HIV Env fusion 78.4*.
Screening C[C@@H]1CCCCO[C@@H](CN(C)Cc2ccc(C(F)(F)F)cc2)[C@H](C)CN([C@@H](C)CO)C(=O)c2cc(NS(=O)(=O)c3cn(C)cn3)ccc2O1 returned HIV Env fusion 2.9[16.7 µM].
For CS(=O)(=O)N1Cc2ccccc2CC1C(=O)OCC(=O)NCc1ccccc1 (stereo not drawn) the results were V-ATPase pHluor -1.7, NR2E3 ag-2 -22.3, GAA850 FXN act 0.9, GalR3 antagonist -4.6 and HIV Env fusion 9.4.
`Cc1nc(N)sc1N=Nc1ccc(F)cc1` gave NR2E3 ag-1 3.8, V-ATPase pHluor 0.9, NR2E3 ag-2 -49.3, GAA850 FXN act 9.7* and GalR3 antagonist -9.4.
For O=C(C[C@@H]1CC[C@H]2[C@@H](COC[C@@H](O)CN2S(=O)(=O)c2ccccc2)O1)N1CCOCC1 the results were HIV Env fusion -9.2[16.7 µM].
